Results taken from ChEMBL document CHEMBL1817584, “Synthesis of novel fluconazoliums and their evaluation for antibacterial and antifungal activities” (2011).

Columns and labels:
Format in all cases: functional
Aspergillus fumigatus = assay: Antifungal activity against Aspergillus fumigatus ATCC 96918 after 24 hrs by twofold serial dilution method; conditions: ATCC 96918, 24 h
In short: (§1)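 A fungal spore suspension was made in sterile distilled water from a 1-day-old culture grown on Sabouraud agar, then tested against serial dilutions of compounds (DMSO stocks) to determine MIC.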

Escherichia coli [1] = assay: Antibacterial activity against Escherichia coli ATCC 8099 after 24 hrs by twofold serial dilution method; conditions: ATCC 8099, 24 h
In short: (§2)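 Each bacterial suspension was adjusted with sterile saline to 1 × 10⁵ CFU. Compounds were first dissolved in DMSO as stock solutions, then diluted in Mueller–Hinton broth in twofold steps (8, 4, 2, 1, 0.5, 0.25). Dilutions were inoculated and incubated at 37 °C for 24 h, and MIC was read. DMSO plus inoculum without drug served as a solvent control.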

Bacillus subtilis [2] = assay: Antibacterial activity against Bacillus subtilis ATCC 21216 after 24 hrs by twofold serial dilution method; conditions: ATCC 21216, 24 h; in short: as §2
Pseudomonas aeruginosa [3] = assay: Antibacterial activity against Pseudomonas aeruginosa ATCC 27853 after 24 hrs by twofold serial dilution method; conditions: ATCC 27853, 24 h; in short: as §2
Candida albicans = assay: Antifungal activity against Candida albicans ATCC 76615 after 24 hrs by twofold serial dilution method; conditions: ATCC 76615, 24 h; in short: as §1
Staphylococcus aureus [4] = assay: Ratio of Norfloxacin MIC to compound MIC for Staphylococcus aureus ATCC 6538
Staphylococcus aureus [5] = assay: Ratio of Chloromycin MIC to compound MIC for Staphylococcus aureus ATCC 6538
Staphylococcus aureus [6] = assay: Antibacterial activity against methicillin-resistant Staphylococcus aureus N315 after 24 hrs by twofold serial dilution method; conditions: N315, 24 h
In short: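 Compounds were dissolved in DMSO as stock, then diluted twofold in Mueller–Hinton broth. Chloromycin and norfloxacin were run as reference drugs. The inoculum was adjusted in sterile saline to 1 × 10⁵ CFU, and a DMSO-plus-inoculum well served as solvent control. Plates were incubated at 37 °C for 24 h and read as MIC.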

Staphylococcus aureus [7] = assay: Antibacterial activity against Staphylococcus aureus ATCC 6538 after 24 hrs by twofold serial dilution method; conditions: ATCC 6538, 24 h; in short: as §2
Bacillus [8] = assay: Antibacterial activity against Bacillus proteus ATCC 13315 after 24 hrs by twofold serial dilution method; conditions: ATCC 13315, 24 h; in short: as §2
Pseudomonas aeruginosa [9] = assay: Ratio of Chloromycin MIC to compound MIC for Pseudomonas aeruginosa ATCC 27853
Escherichia coli [10] = assay: Ratio of Chloromycin MIC to compound MIC for Escherichia coli ATCC 8099
Bacillus [11] = assay: Ratio of Chloromycin MIC to compound MIC for Bacillus proteus ATCC 13315
Bacillus subtilis [12] = assay: Ratio of Chloromycin MIC to compound MIC for Bacillus subtilis ATCC 21216

Structure (SMILES) | MIC (Aspergillus fumigatus) [µg/mL] | MIC (Escherichia coli [1]) [µg/mL] | MIC (Bacillus subtilis [2]) [µg/mL] | MIC (Pseudomonas aeruginosa [3]) [µg/mL] | MIC (Candida albicans) [µg/mL] | Ratio (Staphylococcus aureus [4]) | Ratio (Staphylococcus aureus [5]) | MIC (Staphylococcus aureus [6]) [µg/mL] | MIC (Staphylococcus aureus [7]) [µg/mL] | MIC (Bacillus [8]) [µg/mL] | Ratio (Pseudomonas aeruginosa [9]) | Ratio (Escherichia coli [10]) | Ratio (Bacillus [11]) | Ratio (Bacillus subtilis [12])
CCCCCCCC[n+]1cnn(CC(O)(Cn2c[n+](CCCCCCCC)cn2)c2ccc(F)cc2F)c1.[Br-].[Br-] | 128 | 1 | 32 | 8 | 2 | 8 | 64 | 8 | 1 | 64 | – | – | – | –
OC(Cn1c[n+](CCOc2ccc3ccccc3c2)cn1)(Cn1c[n+](CCOc2ccc3ccccc3c2)cn1)c1ccc(F)cc1F.[Br-].[Br-] | 128 | 2 | 64 | 8 | 8 | – | 4 | 32 | 4 | 4 | 4 | 4 | 4 | 4
